{"source": "ChEMBL document CHEMBL1142492", "about": "(J Med Chem, 2008)", "key": {"[1]": {"target": "Phosphatidylinositol 4,5-bisphosphate 3-kinase catalytic subunit gamma isoform (Homo sapiens) (UniProt P48736)", "assay": "Inhibition of PIK3CG at 3 uM"}, "[2]": {"target": "Serine/threonine-protein kinase TAO1 (Homo sapiens) (UniProt Q7L7X3)", "assay": "Inhibition of TAOK1 at 3 uM"}, "[3]": {"target": "Tyrosine-protein kinase TXK (Homo sapiens) (UniProt P42681)", "assay": "Inhibition of TXK at 3 uM"}, "[4]": {"target": "Serine/threonine-protein kinase tousled-like 1 (Homo sapiens) (UniProt Q9UKI8)", "assay": "Inhibition of TLK1 at 3 uM"}, "[5]": {"target": "Mitogen-activated protein kinase 10 (Homo sapiens) (UniProt P53779)", "sequence (P53779 whole entry)": "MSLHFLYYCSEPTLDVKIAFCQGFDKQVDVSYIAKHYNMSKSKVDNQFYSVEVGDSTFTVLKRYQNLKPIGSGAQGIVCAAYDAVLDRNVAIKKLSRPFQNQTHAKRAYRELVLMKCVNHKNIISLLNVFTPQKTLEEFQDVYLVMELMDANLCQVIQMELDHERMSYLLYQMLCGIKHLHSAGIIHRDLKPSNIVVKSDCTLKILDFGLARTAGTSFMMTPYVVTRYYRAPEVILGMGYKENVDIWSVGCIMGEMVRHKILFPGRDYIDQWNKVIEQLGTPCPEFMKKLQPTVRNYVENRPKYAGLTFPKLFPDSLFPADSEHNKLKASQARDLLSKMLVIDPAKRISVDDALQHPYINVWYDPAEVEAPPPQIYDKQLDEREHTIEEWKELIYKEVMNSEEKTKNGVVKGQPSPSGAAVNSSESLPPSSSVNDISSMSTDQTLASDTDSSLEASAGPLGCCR", "assay": "Inhibition of JNK3 at 3 uM"}, "[6]": {"target": "Serine/threonine-protein kinase LATS1 (Homo sapiens) (UniProt O95835)", "sequence (O95835 whole entry)": "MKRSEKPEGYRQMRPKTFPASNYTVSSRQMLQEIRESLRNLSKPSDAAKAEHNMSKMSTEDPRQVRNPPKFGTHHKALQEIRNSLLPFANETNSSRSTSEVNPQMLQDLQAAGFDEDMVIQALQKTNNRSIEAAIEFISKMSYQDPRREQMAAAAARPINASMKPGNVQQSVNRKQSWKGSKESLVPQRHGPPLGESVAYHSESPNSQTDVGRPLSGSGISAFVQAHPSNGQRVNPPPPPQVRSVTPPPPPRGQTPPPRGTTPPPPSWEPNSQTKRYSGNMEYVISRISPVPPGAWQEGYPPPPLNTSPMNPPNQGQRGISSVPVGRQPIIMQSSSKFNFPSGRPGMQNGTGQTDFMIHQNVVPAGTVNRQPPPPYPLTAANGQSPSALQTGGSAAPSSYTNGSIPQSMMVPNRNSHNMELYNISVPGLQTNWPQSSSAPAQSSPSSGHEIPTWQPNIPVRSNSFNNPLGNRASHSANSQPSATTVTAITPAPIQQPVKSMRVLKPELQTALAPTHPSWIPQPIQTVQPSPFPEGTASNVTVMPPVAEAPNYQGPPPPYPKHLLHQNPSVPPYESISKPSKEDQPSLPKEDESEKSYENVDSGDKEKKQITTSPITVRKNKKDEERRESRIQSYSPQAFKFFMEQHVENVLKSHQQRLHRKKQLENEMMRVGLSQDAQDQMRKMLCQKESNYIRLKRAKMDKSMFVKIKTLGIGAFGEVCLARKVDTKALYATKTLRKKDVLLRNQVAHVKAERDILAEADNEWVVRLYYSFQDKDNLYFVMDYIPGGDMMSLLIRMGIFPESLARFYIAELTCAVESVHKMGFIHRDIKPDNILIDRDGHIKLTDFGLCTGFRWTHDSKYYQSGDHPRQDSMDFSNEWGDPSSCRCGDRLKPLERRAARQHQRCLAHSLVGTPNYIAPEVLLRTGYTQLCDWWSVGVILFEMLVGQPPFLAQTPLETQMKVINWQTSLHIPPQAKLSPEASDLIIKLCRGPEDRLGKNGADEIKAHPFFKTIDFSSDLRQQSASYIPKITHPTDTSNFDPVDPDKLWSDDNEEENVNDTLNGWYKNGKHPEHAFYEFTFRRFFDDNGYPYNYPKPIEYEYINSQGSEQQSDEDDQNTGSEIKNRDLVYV", "assay": "Inhibition of LATS1 at 3 uM"}, "[7]": {"target": "Tyrosine-protein kinase Lck (Homo sapiens) (UniProt P06239)", "assay": "Inhibition of LCK at 3 uM"}, "[8]": {"target": "Serine/threonine-protein kinase STK11 (Homo sapiens) (UniProt Q15831)", "assay": "Inhibition of LKB1 at 3 uM"}, "[9]": {"target": "Serine/threonine-protein kinase 10 (Homo sapiens) (UniProt O94804)", "assay": "Inhibition of LOK at 3 uM"}, "[10]": {"system": "eIF-2-alpha kinase GCN2 (Homo sapiens), Q9P2K8 [S808G]", "assay": "Inhibition of GCN2 Kin.Dom.2,S808G mutant at 3 uM"}, "[11]": {"target": "Insulin-like growth factor 1 receptor (Homo sapiens) (UniProt P08069)", "assay": "Inhibition of IGF1R at 3 uM"}, "[12]": {"target": "Serine/threonine-protein kinase MARK1 (Homo sapiens) (UniProt Q9P0L2)", "assay": "Inhibition of MARK1 at 3 uM"}, "[13]": {"target": "MAP/microtubule affinity-regulating kinase 4 (Homo sapiens) (UniProt Q96L34)", "assay": "Inhibition of MARK4 at 3 uM"}, "[14]": {"target": "Serine/threonine-protein kinase 4 (Homo sapiens) (UniProt Q13043)", "assay": "Inhibition of MST1 at 3 uM"}, "[15]": {"target": "Macrophage-stimulating protein receptor (Homo sapiens) (UniProt Q04912)", "assay": "Inhibition of MST1R at 3 uM"}, "[16]": {"target": "Serine/threonine-protein kinase 26 (Homo sapiens) (UniProt Q9P289)", "assay": "Inhibition of MST4 at 3 uM"}, "[17]": {"target": "Serine/threonine-protein kinase PAK 2 (Homo sapiens) (UniProt Q13177)", "assay": "Inhibition of PAK2 at 3 uM"}, "[18]": {"target": "Cyclin-dependent kinase 18 (Homo sapiens) (UniProt Q07002)", "assay": "Inhibition of PCTK3 at 3 uM"}, "[19]": {"target": "Protein kinase C delta type (Homo sapiens) (UniProt Q05655)", "assay": "Inhibition of PRKCD at 3 uM"}, "[20]": {"target": "Protein-tyrosine kinase 2-beta (Homo sapiens) (UniProt Q14289)", "sequence (Q14289 whole entry, looked up)": "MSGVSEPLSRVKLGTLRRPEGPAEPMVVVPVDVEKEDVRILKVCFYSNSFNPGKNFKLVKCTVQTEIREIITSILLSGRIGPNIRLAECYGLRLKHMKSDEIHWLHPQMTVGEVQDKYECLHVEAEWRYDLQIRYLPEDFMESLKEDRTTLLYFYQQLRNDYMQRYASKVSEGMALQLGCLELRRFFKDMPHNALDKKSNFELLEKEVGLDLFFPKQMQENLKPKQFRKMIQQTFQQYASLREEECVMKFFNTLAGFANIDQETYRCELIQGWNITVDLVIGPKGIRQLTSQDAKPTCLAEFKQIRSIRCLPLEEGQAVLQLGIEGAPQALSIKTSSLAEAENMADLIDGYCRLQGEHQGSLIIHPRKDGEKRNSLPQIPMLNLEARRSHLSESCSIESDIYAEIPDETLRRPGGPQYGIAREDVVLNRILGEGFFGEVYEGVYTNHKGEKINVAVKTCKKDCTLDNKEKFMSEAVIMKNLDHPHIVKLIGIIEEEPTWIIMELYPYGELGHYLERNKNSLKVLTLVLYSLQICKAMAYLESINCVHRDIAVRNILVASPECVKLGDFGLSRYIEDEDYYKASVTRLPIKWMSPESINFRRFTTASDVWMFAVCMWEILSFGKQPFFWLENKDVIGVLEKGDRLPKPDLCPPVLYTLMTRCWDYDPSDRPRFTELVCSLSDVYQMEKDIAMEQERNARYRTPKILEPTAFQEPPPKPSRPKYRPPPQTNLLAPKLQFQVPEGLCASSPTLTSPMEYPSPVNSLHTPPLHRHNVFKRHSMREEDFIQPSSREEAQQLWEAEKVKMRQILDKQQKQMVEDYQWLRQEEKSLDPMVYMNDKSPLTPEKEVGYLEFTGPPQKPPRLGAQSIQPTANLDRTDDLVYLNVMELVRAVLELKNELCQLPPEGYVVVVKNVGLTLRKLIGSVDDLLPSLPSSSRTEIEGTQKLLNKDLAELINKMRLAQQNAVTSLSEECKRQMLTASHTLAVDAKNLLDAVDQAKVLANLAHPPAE", "assay": "Inhibition of PTK2B at 3 uM"}, "[21]": {"system": "Proto-oncogene tyrosine-protein kinase receptor Ret (Homo sapiens), P07949 [V804M]", "assay": "Inhibition of RET V804M mutant at 3 uM"}, "[22]": {"target": "Receptor-interacting serine/threonine-protein kinase 4 (Homo sapiens) (UniProt P57078)", "assay": "Inhibition of RIPK4 at 3 uM"}, "[23]": {"target": "Serine/threonine-protein kinase 32C (Homo sapiens) (UniProt Q86UX6)", "assay": "Inhibition of YANK3 at 3 uM"}, "[24]": {"target": "Rho-associated protein kinase 2 (Homo sapiens, UniProt O75116)", "assay": "Inhibition of ROCK2"}, "[25]": {"target": "Beta-2 adrenergic receptor (Homo sapiens) (UniProt P07550)", "assay": "Inhibition of human adrenergic beta2 receptor at 3 uM", "summary_of_the_method": "(§1)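 Counter-screen binding/enzyme panel at single 3 μM, n=2; results as percent inhibition. Species per target as listed (rat NMDA, GABAA sites; human receptors, transporters; rabbit ACE).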"}, "[26]": {"target": "D(2) dopamine receptor (Homo sapiens) (UniProt P14416)", "assay": "Inhibition of human dopamine D2S receptor at 3 uM", "summary_of_the_method": "as §1"}, "[27]": {"target": "Pro-epidermal growth factor (Homo sapiens) (UniProt P01133)", "assay": "Inhibition of human EGF at 3 uM", "summary_of_the_method": "as §1"}, "[28]": {"target": "Glutamate NMDA receptor (Rattus norvegicus) (UniProt P35439+Q00959+Q00960+Q00961+Q62645+Q8VHN2+Q9R1M7)", "assay": "Displacement of glycine from rat NMDA receptor at 3 uM", "type": "protein-complex assay", "summary_of_the_method": "as §1"}, "[29]": {"target": "hERG (KCNH2) (Homo sapiens, UniProt Q12809)", "assay": "Inhibition of human ERG at 3 uM", "summary_of_the_method": "as §1"}, "[30]": {"system": "Tyrosine-protein kinase ABL1 (Homo sapiens), P00519 [E255K]", "assay": "Inhibition of ABL1E255K mutant at 3 uM"}, "[31]": {"system": "Tyrosine-protein kinase ABL1 (Homo sapiens), P00519 [H396P]", "assay": "Inhibition of ABL1 H396P mutant at 3 uM"}, "[32]": {"system": "Tyrosine-protein kinase ABL1 (Homo sapiens), P00519 [M351T]", "assay": "Inhibition of ABL1 M351T mutant at 3 uM"}, "[33]": {"target": "Cyclin-dependent kinase 11A (Homo sapiens) (UniProt Q9UQ88)", "sequence (Q9UQ88 whole entry)": "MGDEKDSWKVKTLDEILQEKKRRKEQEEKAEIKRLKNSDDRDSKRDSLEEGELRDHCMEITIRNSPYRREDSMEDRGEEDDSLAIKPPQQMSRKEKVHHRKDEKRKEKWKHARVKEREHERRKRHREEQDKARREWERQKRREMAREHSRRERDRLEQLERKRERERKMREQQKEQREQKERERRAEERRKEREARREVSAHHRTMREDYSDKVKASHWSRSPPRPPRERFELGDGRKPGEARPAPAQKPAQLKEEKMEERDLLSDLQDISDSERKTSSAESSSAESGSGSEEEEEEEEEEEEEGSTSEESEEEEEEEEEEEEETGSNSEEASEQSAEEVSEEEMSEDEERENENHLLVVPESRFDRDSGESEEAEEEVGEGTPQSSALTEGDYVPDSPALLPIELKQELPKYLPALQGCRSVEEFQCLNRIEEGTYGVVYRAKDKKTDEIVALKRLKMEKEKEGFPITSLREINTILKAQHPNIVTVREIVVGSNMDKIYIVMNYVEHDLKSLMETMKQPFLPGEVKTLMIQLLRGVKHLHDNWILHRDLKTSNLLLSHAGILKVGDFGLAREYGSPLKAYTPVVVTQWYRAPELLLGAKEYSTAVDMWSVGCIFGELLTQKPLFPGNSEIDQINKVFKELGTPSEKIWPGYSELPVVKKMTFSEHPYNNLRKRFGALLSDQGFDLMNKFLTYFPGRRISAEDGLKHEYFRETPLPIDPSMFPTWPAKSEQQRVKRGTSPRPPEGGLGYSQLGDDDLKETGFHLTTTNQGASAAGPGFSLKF", "assay": "Inhibition of CDC2L2 at 3 uM"}, "[34]": {"target": "Atypical kinase COQ8A, mitochondrial (Homo sapiens) (UniProt Q8NI60)", "assay": "Inhibition of ADCK3 at 3 uM"}, "[35]": {"target": "RAC-gamma serine/threonine-protein kinase (Homo sapiens) (UniProt Q9Y243)", "assay": "Inhibition of AKT3 at 3 uM"}, "[36]": {"target": "Tyrosine-protein kinase receptor UFO (Homo sapiens) (UniProt P30530)", "sequence (P30530 whole entry)": "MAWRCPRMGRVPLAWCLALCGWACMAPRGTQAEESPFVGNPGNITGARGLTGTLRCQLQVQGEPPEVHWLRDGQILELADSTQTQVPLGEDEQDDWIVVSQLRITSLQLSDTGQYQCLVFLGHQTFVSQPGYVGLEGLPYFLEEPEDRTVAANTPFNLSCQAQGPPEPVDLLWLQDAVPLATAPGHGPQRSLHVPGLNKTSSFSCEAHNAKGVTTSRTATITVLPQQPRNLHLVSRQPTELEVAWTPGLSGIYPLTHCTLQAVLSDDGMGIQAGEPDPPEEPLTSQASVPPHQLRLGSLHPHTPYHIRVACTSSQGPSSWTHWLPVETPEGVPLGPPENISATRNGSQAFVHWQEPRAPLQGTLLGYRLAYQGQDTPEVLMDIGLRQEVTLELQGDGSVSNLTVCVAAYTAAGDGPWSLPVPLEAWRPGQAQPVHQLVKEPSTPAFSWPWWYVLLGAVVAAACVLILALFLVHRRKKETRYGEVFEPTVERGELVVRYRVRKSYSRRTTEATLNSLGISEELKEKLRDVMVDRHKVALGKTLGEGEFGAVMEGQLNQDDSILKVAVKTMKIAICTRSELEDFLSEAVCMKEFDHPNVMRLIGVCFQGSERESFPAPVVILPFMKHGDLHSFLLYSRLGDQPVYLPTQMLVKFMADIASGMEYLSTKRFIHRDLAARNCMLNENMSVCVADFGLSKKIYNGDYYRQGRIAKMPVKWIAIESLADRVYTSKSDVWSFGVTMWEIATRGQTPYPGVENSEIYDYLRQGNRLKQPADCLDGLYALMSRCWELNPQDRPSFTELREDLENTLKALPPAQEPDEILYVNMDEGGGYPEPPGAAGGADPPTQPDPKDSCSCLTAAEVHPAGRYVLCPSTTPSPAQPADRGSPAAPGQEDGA", "assay": "Inhibition of AXL at 3 uM"}, "[37]": {"target": "Bone morphogenetic protein receptor type-1A (Homo sapiens) (UniProt P36894)", "assay": "Inhibition of BMPR1A at 3 uM"}, "[38]": {"target": "Serine/threonine-protein kinase BRSK1 (Homo sapiens) (UniProt Q8TDC3)", "assay": "Inhibition of BRSK1 at 3 uM"}, "[39]": {"target": "5-hydroxytryptamine receptor 2A (Homo sapiens) (UniProt P28223)", "assay": "Inhibition of human 5HT2 receptor at 3 uM", "summary_of_the_method": "as §1"}, "[40]": {"target": "Macrophage colony-stimulating factor 1 receptor (Homo sapiens) (UniProt P07333)", "assay": "Inhibition of CSF1R at 3 uM"}, "[41]": {"target": "Serine/threonine-protein kinase DCLK1 (Homo sapiens) (UniProt O15075)", "assay": "Inhibition of DCAMKL1 at 3 uM"}, "[42]": {"target": "Serine/threonine-protein kinase 17A (Homo sapiens) (UniProt Q9UEE5)", "assay": "Inhibition of DRAK1 at 3 uM"}, "[43]": {"target": "Calcium/calmodulin-dependent protein kinase type II subunit delta (Homo sapiens) (UniProt Q13557)", "sequence (Q13557 whole entry)": "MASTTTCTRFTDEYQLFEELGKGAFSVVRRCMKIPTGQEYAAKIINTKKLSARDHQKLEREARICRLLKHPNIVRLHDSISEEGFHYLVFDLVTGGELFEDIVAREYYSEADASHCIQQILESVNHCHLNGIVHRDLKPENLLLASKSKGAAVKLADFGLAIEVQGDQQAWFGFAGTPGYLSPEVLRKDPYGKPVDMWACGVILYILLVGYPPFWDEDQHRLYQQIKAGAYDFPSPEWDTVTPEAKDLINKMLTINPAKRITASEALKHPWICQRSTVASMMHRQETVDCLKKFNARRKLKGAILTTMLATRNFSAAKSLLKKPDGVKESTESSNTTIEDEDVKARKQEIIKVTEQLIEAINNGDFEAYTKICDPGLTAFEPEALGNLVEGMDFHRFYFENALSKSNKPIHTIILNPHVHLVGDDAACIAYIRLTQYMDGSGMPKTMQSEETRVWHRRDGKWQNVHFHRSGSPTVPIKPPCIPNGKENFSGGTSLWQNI", "assay": "Inhibition of CAMK2D at 3 uM"}, "[44]": {"organism": "Homo sapiens", "conditions": "3 uM"}, "[45]": {"organism": "Rattus norvegicus", "conditions": "3 uM"}, "[46]": {"target": "Mitogen-activated protein kinase kinase kinase 12 (DLK) (Homo sapiens) (UniProt Q12852)", "assay": "Inhibition of DLK at 3 uM"}}, "data": [{"compound": "CN(C)CCOc1cc(-c2cn[nH]c2)ccc1NC(=O)C1COc2ccccc2O1", "note": "(stereo unspecified) [SR-3677]", "values": [{"measurement": "inhibition", "setting": "[1]", "result": "< 10", "unit": "%"}, {"measurement": "inhibition", "setting": "[2]", "result": "< 10", "unit": "%"}, {"measurement": "inhibition", "setting": "[3]", "result": "< 10", "unit": "%"}, {"measurement": "inhibition", "setting": "[4]", "result": "< 10", "unit": "%"}, {"measurement": "inhibition", "setting": "[5]", "result": "< 10", "unit": "%"}, {"measurement": "inhibition", "setting": "[6]", "result": "< 10", "unit": "%"}, {"measurement": "inhibition", "setting": "[7]", "result": "< 10", "unit": "%"}, {"measurement": "inhibition", "setting": "[8]", "result": "< 10", "unit": "%"}, {"measurement": "inhibition", "setting": "[9]", "result": "< 10", "unit": "%"}, {"measurement": "inhibition", "setting": "[10]", "result": "< 10", "unit": "%"}, {"measurement": "inhibition", "setting": "[11]", "result": "< 10", "unit": "%"}, {"measurement": "inhibition", "setting": "[12]", "result": "< 10", "unit": "%"}, {"measurement": "inhibition", "setting": "[13]", "result": "< 10", "unit": "%"}, {"measurement": "inhibition", "setting": "[14]", "result": "< 10", "unit": "%"}, {"measurement": "inhibition", "setting": "[15]", "result": "< 10", "unit": "%"}, {"measurement": "inhibition", "setting": "[16]", "result": "< 10", "unit": "%"}, {"measurement": "inhibition", "setting": "[17]", "result": "< 10", "unit": "%"}, {"measurement": "inhibition", "setting": "[18]", "result": "< 10", "unit": "%"}, {"measurement": "inhibition", "setting": "[19]", "result": "< 10", "unit": "%"}, {"measurement": "inhibition", "setting": "[20]", "result": "< 10", "unit": "%"}, {"measurement": "inhibition", "setting": "[21]", "result": "< 10", "unit": "%"}, {"measurement": "inhibition", "setting": "[22]", "result": "< 10", "unit": "%"}, {"measurement": "inhibition", "setting": "[23]", "result": "< 10", "unit": "%"}, {"measurement": "IC50", "setting": "[24]", "result": 3.2, "unit": "nM"}, {"measurement": "inhibition", "setting": "[25]", "result": 19, "unit": "%"}, {"measurement": "inhibition", "setting": "[26]", "result": 6, "unit": "%"}, {"measurement": "inhibition", "setting": "[27]", "result": -1, "unit": "%"}, {"measurement": "inhibition", "setting": "[28]", "result": -10, "unit": "%"}, {"measurement": "inhibition at 3 µM", "setting": "[29]", "result": 31, "unit": "%"}, {"measurement": "inhibition", "setting": "[30]", "result": "< 10", "unit": "%"}, {"measurement": "inhibition", "setting": "[31]", "result": "< 10", "unit": "%"}, {"measurement": "inhibition", "setting": "[32]", "result": "< 10", "unit": "%"}, {"measurement": "inhibition", "setting": "[33]", "result": "< 10", "unit": "%"}, {"measurement": "inhibition", "setting": "[34]", "result": "< 10", "unit": "%"}, {"measurement": "inhibition", "setting": "[35]", "result": 77, "unit": "%"}, {"measurement": "inhibition", "setting": "[36]", "result": "< 10", "unit": "%"}, {"measurement": "inhibition", "setting": "[37]", "result": "< 10", "unit": "%"}, {"measurement": "inhibition", "setting": "[38]", "result": "< 10", "unit": "%"}, {"measurement": "inhibition", "setting": "[39]", "result": 2, "unit": "%"}, {"measurement": "inhibition", "setting": "[40]", "result": "< 10", "unit": "%"}, {"measurement": "inhibition", "setting": "[41]", "result": "< 10", "unit": "%"}, {"measurement": "inhibition", "setting": "[42]", "result": "< 10", "unit": "%"}, {"measurement": "inhibition", "setting": "[43]", "result": "< 10", "unit": "%"}, {"measurement": "inhibition", "setting": "[44]", "result": 7, "unit": "%"}, {"measurement": "inhibition", "setting": "[45]", "result": -1, "unit": "%"}, {"measurement": "inhibition", "setting": "[46]", "result": "< 10", "unit": "%"}]}]}
